High-throughput results (PubChem BioAssay)
Most compounds without a hit are left out; they make up all but 3.2% or so of the library.
PRMT1 inh = PRMT1 methyltransferase inhibitors, primary screen, biochemical, fluorescence polarization; recombinant PRMT1, activity-based probe fluorescence polarization; inhibition, % at 2.79 µM; 370,000 tested, 1.3% active; AID 652257, 2013;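 active = inhibition above about 21% made by adding two undisclosed values, limit read from the data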
HTRA1 inhibitor = HTRA1 serine protease inhibitors, primary screen, biochemical, fluorescence polarization, HTS. 340,000 tested, 0.5% active. Q92743. recombinant HTRA1, FP-rhodamine activity-based probe. inhibition, % at 5.96 µM; in the data active = inhibition above about 36%
ABHD4 inh = ABHD4 inhibitors, primary screen, biochemical, fluorescence polarization, mouse. (Lyso)-N-acylphosphatidylethanolamine lipase (Mus musculus), Q8VD66. purified mABHD4, FP-Rh probe fluorescence polarization. inhibition, % at 8.92 µM. 370,000 tested, 0.54% active. AID 720543, 2013;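 active = inhibition exceeding the mean over every tested compound plus 3 SD, cut at about 30% in these data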
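Doses – 8.92 µM, single dose · Material – wild-type mouse ABHD4 protein · Replication – single well per compound (singlicate) · Measure – percent inhibition of probe binding, normalized to plate controls · Schedule – 45 min compound pre-incubation plus 60 min probe step, 25 °C · Detection – fluorescence polarization with parallel and perpendicular emission, 525/598 nm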
LEDGF integ inh = blockers of LEDGF/p75-dependent integrase strand transfer – biochemical, TR-FRET, high throughput, primary screen | 370,000 tested, 0.64% active | AID 743269, 2014 | inhibition, % at 3.7 µM | TR-FRET IN-LEDGF/p75 DNA integration, Eu/Cy5;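 active = inhibition above the screen-wide mean plus 3 SD, cut at about 13% in these data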;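 note: signal is the Cy5 over europium emission ratio at 671 and 618 nm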
rCAG RNA binder = binders of r(CAG) RNA repeats, primary screen, biochemical, fluorescence; r(CAG) RNA repeat, TO-PRO-1 dye displacement fluorescence; inhibition, % at 3 µM; 370,000 tested, 1.3% active;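 active = inhibition above the plate cutoff, the mean of all test compounds on that plate plus 3 SD, cut at about 35% in these data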;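 note: higher means more dye released from RNA so lower well fluorescence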
DAGLB inh = DAGLB lipase inhibitors, primary screen, biochemical, fluorescence, HTS; Diacylglycerol lipase-beta (Homo sapiens), Q8NCG7; HEK293T DAGLB membrane lysate, EnzChek fluorogenic substrate; inhibition, % at 5.17 µM; 340,000 tested, 0.059% active; in the data active = inhibition above about 34%
Target sequence (Q8NCG7 whole entry, looked up): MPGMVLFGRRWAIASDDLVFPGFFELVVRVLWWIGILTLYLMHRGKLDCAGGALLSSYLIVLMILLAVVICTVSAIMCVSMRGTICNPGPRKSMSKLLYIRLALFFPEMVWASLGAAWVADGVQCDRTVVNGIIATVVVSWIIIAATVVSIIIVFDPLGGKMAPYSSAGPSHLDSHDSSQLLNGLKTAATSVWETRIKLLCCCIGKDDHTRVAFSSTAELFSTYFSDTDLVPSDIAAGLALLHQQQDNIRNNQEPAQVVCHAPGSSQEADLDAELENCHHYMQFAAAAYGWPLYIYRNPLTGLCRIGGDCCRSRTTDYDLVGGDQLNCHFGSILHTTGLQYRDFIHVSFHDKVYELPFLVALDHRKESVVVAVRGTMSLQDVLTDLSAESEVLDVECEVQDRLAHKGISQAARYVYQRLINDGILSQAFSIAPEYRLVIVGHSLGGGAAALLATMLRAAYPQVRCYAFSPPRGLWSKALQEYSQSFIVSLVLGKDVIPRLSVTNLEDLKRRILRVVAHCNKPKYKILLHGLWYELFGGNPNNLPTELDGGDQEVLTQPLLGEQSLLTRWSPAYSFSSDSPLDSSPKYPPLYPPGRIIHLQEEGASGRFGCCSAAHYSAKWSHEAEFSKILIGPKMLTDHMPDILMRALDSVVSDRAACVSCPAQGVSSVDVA
PRMT1 inh conf = PRMT1 methyltransferase inhibitors, confirmation, biochemical, fluorescence polarization, triplicate. shares compounds with PRMT1 inh. recombinant His-PRMT1, activity-based probe fluorescence polarization. inhibition, % at 2.79 µM. 3,300 tested, 42% active. AID 687036, 2013;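 active = mean inhibition across replicates above the hit cutoff derived for the earlier primary screen, cut at about 22% in these data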
A number is an active result; n = inactive; x = no result given.

SMILES	PRMT1 inh	HTRA1 inhibitor	ABHD4 inh	LEDGF integ inh	rCAG RNA binder	DAGLB inh	PRMT1 inh conf
CC(C)=CC(=O)OCC(=O)Nc1cc(C)cc(C)c1	n	n	n	n	n	n	x
COc1ccc(OC)c(C2CC(=O)N3CN(c4ccccc4F)CSC3=C2C#N)c1 (configuration not stated)	33	n	n	n	n	n	22
C=CCn1cc(/C=C2\SC(N3CCOCC3)=NC2=O)c2ccccc21	n	x	n	n	n	x	x
CSCCC(NC(=O)c1ccccc1Br)C(=O)NC(C)CCc1ccccc1 (configuration not stated)	n	n	n	n	n	n	x
CC(C)N(Cc1ccccc1)C(=O)c1ccc2nsnc2c1	n	n	n	n	n	n	x
Cc1oc(=O)c(NC(=O)c2ccccc2)cc1C(=O)c1ccccc1	55.5	n	n	n	n	n	n
COCCN1C(=O)c2ccc(C(=O)O)cc2C1=O	n	n	n	n	n	n	x
COc1cc(/C=N/NC(=O)c2cc(-c3ccco3)nc3ccccc23)cc(OC)c1O	n	n	n	n	n	n	x
Oc1c(C=Nc2ccc(Cl)cn2)sc2ccccc12	40.5	n	n	n	n	n	n
CS(=O)(=O)c1ccc2nc(NC(=O)CN3C(=O)NC4(CCCC4)C3=O)sc2c1	n	n	n	n	n	n	x
COc1ccc(CNC(=O)C(C)Sc2ccc(C)cc2)cc1 (configuration not stated)	n	n	n	n	n	n	x
CC(=O)C1=C(S(=O)(=O)c2ccc(C)cc2)CS(=O)(=O)C1	75.6	n	n	n	n	n	89.2
O=C1SC(SCc2ccccc2)=N/C1=C\c1ccc(C(=O)O)cc1	n	n	n	n	n	n	x
COc1ccc(OC)c(C2CC(=O)N3CN(c4cccc(Cl)c4C)CSC3=C2C#N)c1 (configuration not stated)	45	n	n	n	n	n	64
CCN(CC)CCCNC(=O)c1oc2ccc(S(=O)(=O)N3CC(C)CC(C)C3)cc2c1C (configuration not stated)	n	n	n	n	n	n	x
CCOc1cc(CNn2cn[nH]c2=S)cc(Cl)c1OCc1ccccc1F	32	n	n	n	n	n	n
O=C(O)Cn1cc(/C=C2\SC(=O)N(c3ccccc3)C2=O)c2ccccc21	n	n	n	n	n	n	x
O=C(c1ccccc1)c1ccccc1N1C(=O)C=CC1=O	84.8	n	n	n	n	n	97.0
O=C(O)c1ccc2ncsc2c1	24.9	n	n	n	n	n	n
O=C(CC(Nc1ccc(Cl)cc1Cl)C(=O)O)c1ccccc1 (configuration not stated)	39	n	n	n	n	n	n
CCCCCCSc1cccc(-c2nc3ccc(C)cn3c2NCc2ccccc2)c1	n	n	n	n	n	n	x
CCOc1ccc(S(=O)(=O)Nc2ccccc2C(=O)NCc2ccco2)cc1	n	n	n	n	n	n	x
CCOc1cc2c3c(c1)C1(Nc4ccccc4S1)C(=O)N3C(C)(C)CC2C (configuration not stated)	78.2	n	n	n	n	n	n
NCCCC(N)(C(=O)O)C(F)F (configuration not stated)	n	n	n	n	n	n	x
CCN(CC)c1ccc(NC(=O)CSc2nc3ccccc3c(=O)n2-c2ccc(C)cc2)cc1	n	x	n	n	n	x	x
SMILES	PRMT1 inh	HTRA1 inhibitor	ABHD4 inh	LEDGF integ inh	rCAG RNA binder	DAGLB inh	PRMT1 inh conf
Cc1c(-c2ccccn2)c(=O)[nH]n1-c1ccc(F)cc1	n	n	n	n	n	n	x
Oc1ccccc1CNCc1ccccc1	n	n	n	n	n	n	x
CCCCN1C(=O)CC(SC2CC(=O)N(CCCC)C2=O)C1=O (configuration not stated)	57	n	n	n	n	n	n
CCCCCCC(=O)N(O)C1CC(=O)N(c2ccc(F)cc2)C1=O (configuration not stated)	70.0	n	n	n	n	n	96.9
CN1CCN(C(=S)c2ccc([N+](=O)[O-])cc2)CC1	36	n	n	n	n	n	45
CC(C)C(=O)NC(Nc1ccc(S(N)(=O)=O)cc1)C(Cl)(Cl)Cl (configuration not stated)	n	n	n	n	n	n	x
CCCCCCC(=O)N(O)C1CC(=O)N(c2ccc(Br)cc2)C1=O (configuration not stated)	41.9	n	n	n	n	n	72.8
O=C(N/N=C/c1ccc(Cl)cc1Cl)c1ccc(-n2cnnn2)cc1	n	n	n	n	n	n	x
O=C(c1cccc(-c2cccc3nccn23)c1)N1CCOCC1	n	x	n	n	n	x	x
O=c1[nH][nH]cc1C=Nc1cc(Cl)ccc1O	n	n	n	n	n	n	x
CCOc1ccccc1NC(=O)CSc1ccc(-c2ccco2)nn1	25.1	n	n	n	n	n	48.4
Cc1ccc(S(=O)(=O)Nc2cccc(S(=O)(=O)N3CCCC3)c2)cc1C	n	n	n	n	n	n	x
CCC1(C)Cc2c(C#N)c(N)sc(=S)c2CO1 (configuration not stated)	27.5	n	n	n	n	n	27.3
O=C(O)c1ccccc1-c1ccc(/C=C/c2cc(C(F)(F)F)[nH]c(=O)n2)o1	29.4	n	n	n	n	n	24.6
CCc1ccccc1N1CSC2=C(C#N)C(c3cc(OC)c(OC)cc3OC)CC(=O)N2C1 (configuration not stated)	62	n	n	n	n	n	79
CCOC(=O)C(C)On1c(-c2cccc(Cl)c2)nc2ccc([N+](=O)[O-])cc21 (configuration not stated)	n	n	n	n	n	n	x
O=C(CSc1nnc(-c2cc3ccccc3cc2O)n1Cc1ccco1)N1CCc2ccccc2C1	32.3	n	n	n	n	n	n
COc1ccc(N2CCN(C(=O)c3ccc(S(=O)(=O)N4CCCC4)cc3)CC2)cc1	n	n	n	n	n	n	x
CN(C)/C=C1/Sc2ccccc2C1=O	57	n	n	n	n	n	29
Cc1nn(C)c(Sc2ccccc2N)c1[N+](=O)[O-]	70.6	n	n	n	n	n	52.5
Cc1cnc(NC(=O)Cc2ccc(S(=O)(=O)N3CCOCC3)s2)s1	38.3	n	n	n	n	n	n
Cc1cc(C)n(CCc2nc(-c3ccc(C)o3)cs2)n1	68	n	n	n	n	n	34
O=C(CSc1nnc(NC(=O)c2ccccc2C(=O)O)s1)Nc1ccccc1Cl	n	n	n	n	n	n	x
O=C(CCCCn1cnc2c(=S)nc[nH]c21)Nc1ccc(C(=O)O)cc1	30.3	n	n	n	n	n	n
